Reference: ChEMBL document CHEMBL1139390, “Synthesis and biological studies of different duocarmycin based glycosidic prodrugs for their use in the antibody-directed enzyme prodrug therapy” (J Med Chem, 2009)

How the values were obtained:
A549 [1] = experiment: Cytotoxicity against human A549 cells after 24 hrs by HTCFA; assay type: functional, cell-based; conditions: A549, 24 h
Method in brief: (§1)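 Clonogenic (HTCFA) assay on adherent A549 cells seeded in triplicate at 10^2–10^5 cells per well; after 24 h, medium replaced by serum-free UltraCulture and cells exposed 24 h to 6–8 concentrations from fresh DMSO solutions (final DMSO 1%).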

A549 [2] = experiment: Cytotoxicity against human A549 cells after 24 hrs in presence of cleaving enzyme by HTCFA; assay type: functional, cell-based; conditions: A549, 24 h; method in brief: as §1
[3] = Stability in ultraculture medium after 24 hrs by HPLC-MS; assay type: physicochemical; conditions: read-out: Stability
Method in brief: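 Compound held in UltraCulture medium at 37 °C for 24 h. The fraction remaining was quantified by HPLC-MS peak area (AUC) on a C12 reversed-phase column.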

A549 [4] = experiment: Ratio of IC50 for human A549 cells to IC50 for human A549 cells in presence of cleaving enzyme; assay type: functional
Method in brief: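 QIC50 is the IC50 of the prodrug alone divided by its IC50 with the cleaving glycosidase present. Both values come from the 24 h exposure A549 clonogenic assay with 9–10 days of outgrowth and methylene blue colony counts.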

SMILES | IC50 (A549 [1]) [nM] | IC50 (A549 [2]) [nM] | remaining at 24 h [3] [%] | Ratio IC50 (A549 [4])
C[C@@H](Cl)[C@@H]1CN(C(=O)c2cc3cc(OCCN(C)C)ccc3[nH]2)c2cc(O)c3ccccc3c21 | 0.75 |  |  | 
C[C@H]1[C@@H]2CN(C(=O)c3cc4cc(OCCN(C)C)ccc4[nH]3)C3=CC(=O)c4ccccc4[C@@]312 | 0.75 |  |  | 
C[C@@H](Cl)[C@@H]1CN(C(=O)c2cc3cc(OCCN(C)C)ccc3[nH]2)c2cc(O[C@@H]3O[C@H](CO)[C@H](O)[C@H](O)[C@H]3O)c3ccccc3c21 | 3600 | 0.8 | 27 | 4800
